Results: PMC7688577 (FASEB journal : official publication of the Federation of …, 2020)

Columns and labels:
Rho^P23H/+ mice [1] = experiment: Immunoblot of LC3 and SQSTM1/p62 in retinae after IVI; format: in vivo, mouse; conditions: 25 pmol IVI at PND 15, 48 h after treatment
Outline: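 Rho^P23H/+ mice received a 25 pmol/eye intravitreal injection of test compound at PND 15, with PBS in the contralateral eye. Retinae were taken 48 h later, and 30 μg of lysate was immunoblotted for SQSTM1/p62 and LC3 with β-actin as loading control. Blotting used SDS-PAGE, nitrocellulose transfer, 1 h blocking in 5% BSA/PBS-0.05% Tween 20, primary antibody overnight at 4 °C, secondary 1 h at RT, and chemiluminescent detection.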

P23H rhodopsin [2] = biological target: T1, P23H rhodopsin (Mus musculus, UniProt P15409, P23H); experiment: Non-radioactive pulse-chase assay in NIH3T3; format: cell-based; conditions: 10 μM
Outline: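 Non-radioactive pulse-chase. Cells (3 × 10⁵/well, 24-well) were grown overnight, starved in Met-free DMEM for 1 h, then pulsed with 50 μM L-AHA for 4 h (50 μM Met as negative control). Chase was 24 h in DMEM with 2 mM Met ± 10 μM test compound. Lysates (200 μg) were clicked with 5 μM BTN-sDIBO for 1 h at 37 °C, immunoprecipitated with 1D4, eluted at pH 2.8, dot-blotted and probed with HRP-streptavidin. Values normalized to DMSO on the same membrane; N=3, unpaired two-tailed t-test.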

[3] = Estimated vitreous concentration after intravitreal injection, rabbit; conditions: 1.76 μmol, vitreous cavity about 1.5 mL, ref [70]
P23H rhodopsin [4] = biological target: T1, P23H rhodopsin; experiment: Rhodopsin immunoblot of NIH3T3; format: cell-based; conditions: 10 μM MTX plus 100 nM BafA1, 24 h
Outline: (§1)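 Cells were seeded at 5 × 10⁵/well in 6-well plates for 17 h, then given fresh medium with test compound and inhibitor. Protein was measured by A280. Rhodopsin blots loaded 100 μg (P23H line) or 20 μg (WT line), run on 10% and 16% SDS-PAGE and transferred to nitrocellulose. Membranes were blocked 1 h in 5% BSA/PBS-0.05% Tween 20, probed with primary overnight at 4 °C and secondary 1 h at RT, with chemiluminescent detection.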

Rho^P23H/+ mice [5] = experiment: Electroretinogram; format: in vivo, mouse
Outline: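 Rho^P23H/+ mice (homozygous knock-in crossed with C57BL/6J). Test compound given by intravitreal injection to one eye, PBS to the other. Dosing was a single 25 or 100 pmol at PND 15 with ERG at PND 32, or four weekly injections (PND 15, 22, 29, 36) with ERG at PND 44. Scotopic ERG used eight flashes. Photopic ERG used six flashes (0.01–30 cd·s/m²) after 5 min adaptation to 10 cd/m², on that background. Age-matched Rho^+/+ controls. Two-way ANOVA.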

P23H rhodopsin [6] = biological target: T1, P23H rhodopsin; experiment: Rhodopsin dot blot of NIH3T3; format: cell-based; conditions: NIH3T3(RHO^P23H/GFP) cells, 10 μM, 24 h, vs DMSO control
Outline: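 NIH3T3(RHO^P23H/GFP) cells were seeded at 2.5 × 10⁴/well in 96-well plates, attached 4 h, then given medium with 2× test compound to reach 10 μM final for 24 h. Cells were PBS-washed and lysed in RIPA with protease inhibitors plus 6 s sonication. Of each well's lysate, 90% was dotted on nitrocellulose, air-dried and probed with 0.1 μg/mL HRP-1D4. Densitometry was normalized to DMSO.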

Rho^P23H/+ mice [7] = experiment: Retinal immunohistochemistry; format: in vivo, mouse
Outline: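 Rho^P23H/+ mice received intravitreal test compound (25 or 100 pmol) in one eye and PBS in the fellow eye. Dosing was either a single injection at PND 15, with eyes enucleated at PND 33, or four weekly injections from PND 15, with enucleation at PND 46. Retinae were processed for rhodopsin immunohistochemistry and ONL nuclear counts. Age-matched Rho^+/+ mice served as normal controls.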

[8] = tested on: rhodopsin mutants (T4R, P23H, P53R, C110Y, D190N, P267L); format: cell-based, mouse; conditions: U2OS cells
Outline: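 U2OS stable lines expressed WT or mutant mouse rhodopsin fused to Venus. Cells were transfected with pcDNA3.1 Zeo constructs, kept 48 h in DMEM/10% FBS, then selected with 400 μg/mL Zeocin. Stable cells were treated with test compound at 10 μM and immunostained for rhodopsin.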

RHO transcripts = experiment: qPCR of RHO transcripts in NIH3T3; format: cell-based, mouse; conditions: 10 μM, 24 h
Outline: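 NIH3T3 cells stably expressing WT or P23H rhodopsin (GFP lines) were seeded in 24-well plates at 2.5×10⁵ cells/well and cultured overnight at 37 °C, 5% CO₂. They were then exposed to test compound in culture medium for 24 h. RNA was precipitated by centrifugation at 12,000×g for 10 min at 4 °C, washed with 75% ethanol, air-dried and dissolved in nuclease-free water before qPCR.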

[9] = biological target: P23H rhodopsin fused with Renilla luciferase (Mus musculus, UniProt P15409, P23H); experiment: Rluc reporter assay in Hek293; format: cell-based; conditions: HEK293, read-out: Rluc assay Hek293 (RHO^P23H-Rluc) Efficacy
P23H rhodopsin [10] = biological target: T1, P23H rhodopsin; experiment: Image-based; format: cell-based
[11] = tested on: chymotrypsin-like proteasome activity; experiment: Proteasome activity assay; format: cell-based; conditions: NIH3T3(RHO^P23H/GFP) and NIH3T3(RHO^WT/GFP) cells, MTX 0.0195 to 10 μM, 24 h
Outline: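 Cells were seeded at 2500/well in 384-well plates and after 3 h treated for 24 h with test compound at 0.0195–10 μM final. Controls were 0.1% DMSO (100%) and 5 μM MG-132 for 8 h (0%). Proteasome-Glo reagent with Suc-LLVY-Glo substrate was added, shaken 2 min and held 24 min at RT. Luminescence gave chymotrypsin-like activity, normalized to the controls.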

WT rhodopsin = experiment: Rhodopsin immunoblot of NIH3T3; format: cell-based, mouse; conditions: 10 μM MTX plus 100 nM BafA1, 24 h
Outline: as §1

[12] = single IVI 100 pmol at PND 15, ERG at PND 32
[13] = single IVI 25 pmol at PND 15, IHC at PND 33

Compound: CN(Cc1cnc2nc(N)nc(N)c2n1)c1ccc(C(=O)N[C@@H](CCC(=O)O)C(=O)O)cc1 [CL-009, methotrexate]
- LC3-II level in retinae compared to PBS control (Rho^P23H/+ mice [1]): increase
- SQSTM1/p62 level in retinae compared to PBS control (Rho^P23H/+ mice [1]): decrease
- BTN-AHA labeled P23H rhodopsin at 24 h of chase in comparison to DMSO control (P23H rhodopsin [2]): significantly reduced
- Final concentration in vitreous [3]: about 1 mM
- MTX induced P23H rhodopsin clearance under co-treatment with BafA1 (immunoblot) (P23H rhodopsin [4]): abolished
- Multi-flash scotopic and photopic b-waves compared to PBS control group (Rho^P23H/+ mice [5]; four weekly IVIs starting at PND 15 (25 pmol per treatment), ERG at PND 44): significantly increased
- Photopic ERG responses vs PBS treated or non-treated eyes (Rho^P23H/+ mice [5]; single IVI 25 pmol at PND 15, ERG at PND 32): higher
- Multi-flash scotopic ERG a- and b-waves vs PBS or non-treated eyes (Rho^P23H/+ mice [5]; [12]): no effect
- Photopic ERG responses vs PBS treated or non-treated eyes (Rho^P23H/+ mice [5]; [12]): did not show any effects
- Ratio of scotopic and photopic b- to a-wave amplitudes (Rho^P23H/+ mice [5]; single IVI at PND 15, ERG at PND 32): not affected
- Rho protein level (Dot blot) (P23H rhodopsin [6]): Down
- Retinal degeneration caused by MTX (Rho^P23H/+ mice [7]; 100 pmol IVI, Rho^P23H/+ mice): did not see obvious retinal degeneration
- Nucleus number in the ONL vs PBS group, superior side (Rho^P23H/+ mice [7]; four IVIs of 25 pmol, IHC at PND 46): higher
- ONL nucleus number, either side of the retina (Rho^P23H/+ mice [7]; [13]): No change
- Total rhodopsin level and rhodopsin in the OS compared to PBS control, superior side (Rho^P23H/+ mice [7]; [13]): significant increase
- Rhodopsin immunofluorescence in cells expressing the P23H, C110Y, D190N and P267L mutants [8]: dose-dependent reductions
- Rho mRNA level (qPCR) (RHO transcripts; NIH3T3(RHO^P23H/GFP) cells, vs DMSO control): No Change
- WT and P23H rhodopsin transcripts in comparison to DMSO control (RHO transcripts; both NIH3T3(RHO^P23H/GFP) and NIH3T3(RHO^WT/GFP) cells): did not affect
- Emax [9]: 53%
- Mean intensity of P23H rhodopsin immunostaining per cell (P23H rhodopsin [10]; MTX alone): reduced in an MTX dose-dependent manner
- Emax (P23H rhodopsin [10]; NIH3T3, 24 h, read-out: Image-based assay NIH3T3 (RHO^P23H/GFP) Efficacy): 36%
- Chymotrypsin-like proteasome activity [11]: did not affect
- WT rhodopsin level under BafA1 and MTX co-treatment (immunoblot) (WT rhodopsin): accumulation
